Laboratory results as given in ChEMBL document CHEMBL1122121, “Synthesis and biological activity of 5'-substituted 5-fluoropyrimidine nucleosides” (J Med Chem, 1982).

Assays:
L1210 [1] = assay: Concentration required for the 50% inhibition of growth of L1210 mouse leukemia cells in culture; type: functional, cell-based
In short: (§1)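 10^5 mycoplasma-free L1210 or CCRF-CEM cells grown 48 h in RPMI 1640 with 10% fetal calf serum containing compound, then counted. Value is concentration giving 50% growth inhibition. Compounds were purified by preparative TLC until no FUrd was detectable by HPLC. Highest concentration noted was 10^-4 M.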

CCRF-CEM [2] = assay: Concentration required for the 50% inhibition of growth of CCRF-CEM human leukemia cells in culture; type: functional, cell-based; in short: as §1
Mus musculus [3] = assay: Percent increase in life span(ILS) was measured in mice at a dose of 100 mg/kg; type: functional
In short: (§2)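 Female DBA/2 mice (18–22 g), groups of five, implanted ip on day 0 with 10^5 L1210 leukemia cells. Compound dissolved in PBS and given ip daily on days 1–5 (q.d. 1–5). Controls received PBS. Mice were weighed on days 1 and 7. Read-outs were mean mortality and percent increase in life span.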

Mus musculus [4] = assay: Mortality rate was measured at a dose of 250 mg/kg; type: functional; in short: as §2
L1210 [5] = assay: Antitumor activity against L1210 leukemia cells in mice at a dose of 150 mg/kg (ip) expressed as change in the body weight after 7 days; type: functional, Mus musculus
In short: (§3)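 Female DBA/2 mice (18–22 g), groups of five, implanted ip with 10^5 L1210 cells on day 0. Compound in PBS given ip (0.2 mL) once daily days 1–5. Controls got PBS. Mice weighed on days 1 and 7. Weight change expressed as percentage of initial weight.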

Mus musculus [6] = assay: Mortality rate was measured at a dose of 100 mg/kg; type: functional; in short: as §2
L1210 [7] = assay: Antitumor activity against L1210 leukemia cells in mice at a dose of 100 mg/kg (ip) expressed as change in the body weight after 7 days; type: functional, Mus musculus; in short: as §3
Mus musculus [8] = assay: Percent increase in life span(ILS) was measured in mice at a dose of 150 mg/kg; type: functional; in short: as §2
Mus musculus [9] = assay: Percent increase in life span(ILS) was measured in mice at a dose of 250 mg/kg; type: functional; in short: as §2
L1210 [10] = assay: Antitumor activity against L1210 leukemia cells in mice at a dose of 250 mg/kg (ip) expressed as change in the body weight after 7 days; type: functional, Mus musculus; in short: as §3
Mus musculus [11] = assay: Mortality rate was measured at a dose of 150 mg/kg; type: functional; in short: as §2
CCRF-CEM [12] = assay: Concentration required for the 50% inhibition of growth of CCRF-CEM human leukemia cells in culture; No growth inhibition was observed at a concentration of 10^-4 M; type: functional, cell-based; in short: as §1
L1210 [13] = assay: Concentration required for the 50% inhibition of growth of L1210 mouse leukemia cells in culture; No growth inhibition was observed at a concentration of 10^-4 M; type: functional, cell-based; in short: as §1

Row | SMILES | IC50 (L1210 [1]) [µM] | IC50 (CCRF-CEM [2]) [µM] | ILS at 100 mg/kg (Mus musculus [3]) [%] | Mean day of death (Mus musculus [4]) [days] | Change of body weight (L1210 [5]) [%] | Mean survival time (Mus musculus [6]) [days] | Change of body weight (L1210 [7]) [%] | ILS at 150 mg/kg (Mus musculus [8]) [%] | ILS at 250 mg/kg (Mus musculus [9]) [%] | Change of body weight (L1210 [10]) [%] | Mean day of death (Mus musculus [11]) [days] | IC50 (CCRF-CEM [12]) | IC50 (L1210 [13])
1 | Cc1ccc(S(=O)(=O)OC[C@H]2OC(n3cc(F)c(=O)[nH]c3=O)[C@H](O)[C@@H]2O)cc1 (some centres not stated) | 0.46 | 1.8 | – | – | – | – | – | – | – | – | – | – | –
2 | CS(=O)(=O)OC[C@H]1OC(n2cc(F)c(=O)[nH]c2=O)[C@H](O)[C@@H]1O (some centres not stated) | 0.32 | 0.66 | 26 | 16.8 | 1.3 | 13.4 | 0 | 40 | 58 | -1.7 | 14.8 | – | –
3 | O=c1[nH]c(=O)n([C@@H]2O[C@H](CO)[C@@H](O)[C@H]2O)cc1F [5-FLUOROURIDINE] | 0.005 | 0.05 | – | – | – | – | – | – | – | – | – | – | –
4 | O=c1[nH]c(=O)n(C2O[C@H](CF)[C@@H](O)[C@H]2O)cc1F (some centres not stated) | 29 | 140 | 32 | 16.8 | 0.9 | 14 | -5.6 | 30 | 58 | 2.3 | 13.8 | – | –
5 | [N-]=[N+]=NC[C@H]1OC(n2cc(F)c(=O)[nH]c2=O)[C@H](O)[C@@H]1O (some centres not stated) | 170 | 350 | – | – | – | – | – | – | – | – | – | – | –
6 | O=c1[nH]cc(F)c(=O)[nH]1 [FLUOROURACIL] | 0.5 | 5 | – | – | – | – | – | – | – | – | – | – | –
7 | C[C@H]1O[C@@H](n2cc(F)c(=O)[nH]c2=O)[C@H](O)[C@@H]1O [DOXIFLURIDINE] | 3.6 | 22 | 8 | 12.8 | 4.8 | 11.4 | 5.7 | 13 | 20 | 0 | 12 | – | –
8 | O=c1[nH]c(=O)n(C2O[C@H](CO[N+](=O)[O-])[C@@H](O)[C@H]2O)cc1F (some centres not stated) | – | – | – | – | – | – | – | – | – | – | – | No inhibition | No inhibition
9 | O=c1[nH]c(=O)n(C2O[C@H](CBr)[C@@H](O)[C@H]2O)cc1F (some centres not stated) | 0.8 | 3.1 | 34 | 14.2 | – | 14.2 | 1.7 | 41 | 34 | -1.8 | 15 | – | –
10 | O=c1[nH]c(=O)n(C2O[C@H](CI)[C@@H](O)[C@H]2O)cc1F (some centres not stated) | 5 | 27 | – | – | – | – | 0 | – | – | – | – | – | –
11 | O=c1[nH]c(=O)n(C2O[C@H](CCl)[C@@H](O)[C@H]2O)cc1F (some centres not stated) | 3.4 | – | 47 | 17.4 | -3.5 | 15.6 | -0.8 | 51 | 64 | -4.6 | 16 | – | –
12 | NC[C@H]1OC(n2cc(F)c(=O)[nH]c2=O)[C@H](O)[C@@H]1O (some centres not stated) | 8.7 | 49 | 17 | 13.6 | -5.5 | 12.4 | 1.8 | 19 | 28 | -0.9 | 12.8 | – | –
